Experimental data from ChEMBL document CHEMBL4033721, “Design, synthesis and evaluation of indole-2-carboxamides with pan anti-mycobacterial activity” (Bioorg Med Chem, 2017).
Values after ≈ are worked out from the molar mass of the structure shown.

Test system: not listed separately
Test: Antimycobacterial activity against Mycobacterium bolletii ATCC 14472 after 8 days by resazurin microtiter based colorimetric assay
Format: functional
Conditions: Mycobacteroides abscessus, ATCC 14472, 192 h
In short: (§1)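 Resazurin microtiter plate MIC, read by visual scan for growth, in Mueller Hinton II broth. Strains include clinical isolates of M. abscessus complex, M. chelonae, M. avium, M. intracellulare, M. xenopi, P. aeruginosa PAO-1 and S. aureus ATCC 25923.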

Compound | MIC
Cc1cc(C)c2cc(C(=O)NC3CCCCCCC3)[nH]c2c1 | 0.0039 µg/mL (≈ 0.0131 µM)
Cc1cc(C)c2cc(C(=O)NC3CCCCCC3)[nH]c2c1 | ≤ 0.06 µg/mL
O=C(NC12CC3CC(CC(C3)C1)C2)c1cc2ccccc2[nH]1 | 0.25 µg/mL (≈ 0.849 µM)

Test system: Mycobacteroides abscessus
Test: Bactericidal activity against Mycobacterium abscessus after 8 days by resazurin microtiter based colorimetric assay
Format: functional
Conditions: not given
In short: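 MBC90 found by subculturing from the MIC wells onto 7H11 agar. Value is the lowest concentration cutting CFU by 90% versus the inoculum.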

Compound | MBC90
Cc1cc(C)c2cc(C(=O)NC3CCCCCCC3)[nH]c2c1 | 0.015 µg/mL (≈ 0.0503 µM)
Cc1cc(C)c2cc(C(=O)NC3CCCCCC3)[nH]c2c1 | 0.015 µg/mL (≈ 0.0527 µM)

Test system: Pseudomonas aeruginosa
Test: Antibacterial activity against Pseudomonas aeruginosa PAO1 after 8 days by resazurin microtiter based colorimetric assay
Format: functional
Conditions: PAO1, 192 h
In short: as §1

Compound | MIC
Cc1cc(C)c2cc(C(=O)NC3CCCCCCC3)[nH]c2c1 | > 160 µg/mL
Cc1cc(C)c2cc(C(=O)NC3CCCCCC3)[nH]c2c1 | > 160 µg/mL
O=C(NC12CC3CC(CC(C3)C1)C2)c1cc2ccccc2[nH]1 | > 160 µg/mL

Test system: Mycobacterium avium
Test: Antimycobacterial activity against Mycobacterium avium isolate 104 after 8 days by resazurin microtiter based colorimetric assay
Format: functional
Conditions: isolate 104, 192 h
In short: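 M. avium 104 MICs were read by resazurin microtiter colorimetric assay in 96-well plates, with growth scored visually, in Mueller Hinton II medium.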

Compound | MIC
Cc1cc(C)c2cc(C(=O)NC3CCCCCC3)[nH]c2c1 | 2 µg/mL (≈ 7.03 µM)
O=C(NC12CC3CC(CC(C3)C1)C2)c1cc2ccccc2[nH]1 | 8 µg/mL (≈ 27.2 µM)

Test system: Mycobacterium xenopi
Test: Antimycobacterial activity against wild type Mycobacterium xenopi isolate 4042 after 8 days by resazurin microtiter based colorimetric assay
Format: functional
Conditions: isolate 4042, 192 h
In short: as §1

Compound | MIC
Cc1cc(C)c2cc(C(=O)NC3CCCCCCC3)[nH]c2c1 | 0.25 µg/mL (≈ 0.838 µM)
Cc1cc(C)c2cc(C(=O)NC3CCCCCC3)[nH]c2c1 | 0.06 to 0.12 µg/mL (≈ 0.211 to 0.422 µM)
O=C(NC12CC3CC(CC(C3)C1)C2)c1cc2ccccc2[nH]1 | 0.5 to 1 µg/mL (≈ 1.7 to 3.4 µM)

Test system: Mycobacterium abscessus subsp. massiliense
Test: Inhibition of MmpL3 in Mycobacterium massiliense isolate 1513 assessed as reduction in trehalose monomycolate by measuring decrease in mycolic acid transfer to cell envelope after 16 hrs using [1,2-14C]acetate labeled compounds by TLC analysis
Conditions: not given
In short: (§2)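 Lipids were run on TLC in CHCl3:CH3OH:H2O 20:4:0.5. Cell wall-bound MAMEs were run in n-hexane:ethyl acetate 95:5, developed three times. Phosphorimaging read-out gave TMM/TDM ratios and MAME radioactivity relative to untreated control.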

Compound | inhibition
Cc1cc(C)c2cc(C(=O)NC3CCCCCCC3)[nH]c2c1 | Dose-dependent effect
O=C(NC12CC3CC(CC(C3)C1)C2)c1cc2ccccc2[nH]1 | Dose-dependent effect

Test system: Mycobacteroides abscessus
Test: Antimycobacterial activity against Mycobacterium abscessus ATCC 19977 after 8 days by resazurin microtiter based colorimetric assay
Format: functional
Conditions: ATCC 19977, 192 h
In short: as §1

Compound | MIC
Cc1cc(C)c2cc(C(=O)NC3CCCCCCC3)[nH]c2c1 | 0.063 µg/mL (≈ 0.211 µM)
Cc1cc(C)c2cc(C(=O)NC3CCCCCC3)[nH]c2c1 | ≤ 0.06 µg/mL
O=C(NC12CC3CC(CC(C3)C1)C2)c1cc2ccccc2[nH]1 | 0.25 µg/mL (≈ 0.849 µM)

Test system: Mycobacterium abscessus subsp. massiliense
Test: Inhibition of MmpL3 in Mycobacterium massiliense isolate 1513 assessed as reduction in arabinogalactan after 16 hrs using [1,2-14C]acetate labeled compounds by TLC analysis
Conditions: not given
In short: as §2

Compound | inhibition
Cc1cc(C)c2cc(C(=O)NC3CCCCCCC3)[nH]c2c1 | Dose-dependent effect
O=C(NC12CC3CC(CC(C3)C1)C2)c1cc2ccccc2[nH]1 | Dose-dependent effect

Test system: Mycobacteroides abscessus
Test: Antimycobacterial activity against Mycobacterium abscessus isolate DCI 21 after 8 days by resazurin microtiter based colorimetric assay
Format: functional
Conditions: isolate DCI 21, 192 h
In short: as §1

Compound | MIC
Cc1cc(C)c2cc(C(=O)NC3CCCCCCC3)[nH]c2c1 | 0.0078 µg/mL (≈ 0.0261 µM)
Cc1cc(C)c2cc(C(=O)NC3CCCCCC3)[nH]c2c1 | ≤ 0.06 µg/mL
O=C(NC12CC3CC(CC(C3)C1)C2)c1cc2ccccc2[nH]1 | 0.25 µg/mL (≈ 0.849 µM)

Test system: not listed separately
Test: Antimycobacterial activity against Mycobacterium massiliense isolate CRM0019 after 8 days by resazurin microtiter based colorimetric assay
Format: functional, Mycobacterium abscessus subsp. massiliense
Conditions: Mycobacteroides abscessus, isolate CRM0019, 192 h
In short: as §1

Compound | MIC
Cc1cc(C)c2cc(C(=O)NC3CCCCCCC3)[nH]c2c1 | 0.0078 µg/mL (≈ 0.0261 µM)
Cc1cc(C)c2cc(C(=O)NC3CCCCCC3)[nH]c2c1 | ≤ 0.06 µg/mL
O=C(NC12CC3CC(CC(C3)C1)C2)c1cc2ccccc2[nH]1 | 0.25 µg/mL (≈ 0.849 µM)

Test system: Mycobacterium avium-intracellulare
Test: Antimycobacterial activity against Mycobacterium avium-intracellulare isolate 1956 after 8 days by resazurin microtiter based colorimetric assay
Format: functional
Conditions: isolate 1956, 192 h
In short: as §1

Compound | MIC
Cc1cc(C)c2cc(C(=O)NC3CCCCCCC3)[nH]c2c1 | 1 µg/mL (≈ 3.35 µM)
Cc1cc(C)c2cc(C(=O)NC3CCCCCC3)[nH]c2c1 | 4 µg/mL (≈ 14.1 µM)
O=C(NC12CC3CC(CC(C3)C1)C2)c1cc2ccccc2[nH]1 | 8 µg/mL (≈ 27.2 µM)

Test system: not listed separately
Test: Antimycobacterial activity against Mycobacterium massiliense isolate CIP108297 after 8 days by resazurin microtiter based colorimetric assay
Format: functional, Mycobacterium abscessus subsp. massiliense
Conditions: Mycobacteroides abscessus, isolate CIP108297, 192 h
In short: as §1

Compound | MIC
Cc1cc(C)c2cc(C(=O)NC3CCCCCCC3)[nH]c2c1 | 0.031 µg/mL (≈ 0.104 µM)
Cc1cc(C)c2cc(C(=O)NC3CCCCCC3)[nH]c2c1 | ≤ 0.06 µg/mL
O=C(NC12CC3CC(CC(C3)C1)C2)c1cc2ccccc2[nH]1 | 0.5 µg/mL (≈ 1.7 µM)

Test system: Mycobacterium tuberculosis
Test: Antimycobacterial activity against Mycobacterium tuberculosis H37Rv MC2-6206 after 8 days by resazurin microtiter based colorimetric assay
Format: functional
Conditions: H37Rv MC2-6206, 192 h
In short: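 MIC was measured by resazurin microtiter colorimetric assay with visual growth scoring. Medium was 7H9-ADC–0.05% tyloxapol with 0.2% casaminoacids, 48 µg/ml pantothenate and 50 µg/ml L-leucine.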

Compound | MIC
Cc1cc(C)c2cc(C(=O)NC3CCCCCCC3)[nH]c2c1 | 0.0195 µg/mL (≈ 0.0653 µM)
Cc1cc(C)c2cc(C(=O)NC3CCCCCC3)[nH]c2c1 | 0.08 µg/mL (≈ 0.281 µM)
O=C(NC12CC3CC(CC(C3)C1)C2)c1cc2ccccc2[nH]1 | 0.2 µg/mL (≈ 0.679 µM)

Test system: not listed separately
Test: Selectivity index, ratio of TD50 for human THP1 cells to MIC for Mycobacterium massiliense isolate CRM0019
Format: toxicity
Conditions: THP-1 cells, read-out: Selectivity Index
In short: (§3)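 Ratio of THP-1 cytotoxicity to resazurin-assay MIC. Cytotoxicity: THP-1 cells were differentiated with 80 nM PMA overnight, plated for 24 h, then given 10-point DMSO dilutions (top 50 μM, 0.5% final DMSO) for 3 days at 37°C, 5% CO₂. ATP luminescence was read, with a staurosporine control. IC₅₀ = concentration giving 50% viability, from a Levenberg–Marquardt curve fit.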

Compound | selectivity ratio
Cc1cc(C)c2cc(C(=O)NC3CCCCCCC3)[nH]c2c1 | > 1910
O=C(NC12CC3CC(CC(C3)C1)C2)c1cc2ccccc2[nH]1 | > 58

Test system: not listed separately
Test: Selectivity index, ratio of TD50 for human THP1 cells to MIC for Mycobacterium tuberculosis H37Rv MC2-6206
Format: toxicity
Conditions: THP-1 cells, read-out: Selectivity Index
In short: as §3

Compound | selectivity ratio
Cc1cc(C)c2cc(C(=O)NC3CCCCCCC3)[nH]c2c1 | > 764
O=C(NC12CC3CC(CC(C3)C1)C2)c1cc2ccccc2[nH]1 | > 73

Test system: Mycolicibacterium smegmatis
Test: Antimycobacterial activity against Mycobacterium smegmatis isolate MC2 155 after 8 days by resazurin microtiter based colorimetric assay
Format: functional
Conditions: str. MC2 155, 192 h

Compound | MIC
Cc1cc(C)c2cc(C(=O)NC3CCCCCCC3)[nH]c2c1 | 0.313 to 0.625 µg/mL (≈ 1.05 to 2.09 µM)
Cc1cc(C)c2cc(C(=O)NC3CCCCCC3)[nH]c2c1 | 0.625 µg/mL (≈ 2.2 µM)
O=C(NC12CC3CC(CC(C3)C1)C2)c1cc2ccccc2[nH]1 | 1.56 µg/mL (≈ 5.3 µM)

Test system: Mycobacteroides chelonae
Test: Antimycobacterial activity against Mycobacterium chelonae ATCC 35752 after 8 days by resazurin microtiter based colorimetric assay
Format: functional
Conditions: ATCC 35752, 192 h
In short: as §1

Compound | MIC
Cc1cc(C)c2cc(C(=O)NC3CCCCCCC3)[nH]c2c1 | 0.063 µg/mL (≈ 0.211 µM)
Cc1cc(C)c2cc(C(=O)NC3CCCCCC3)[nH]c2c1 | ≤ 0.06 µg/mL
O=C(NC12CC3CC(CC(C3)C1)C2)c1cc2ccccc2[nH]1 | 0.25 µg/mL (≈ 0.849 µM)

Test system: not listed separately
Test: Cytotoxicity against human THP1 cells assessed as reduction in cell viability after 3 days by CellTiter-Glo based luminescence assay
Conditions: THP-1 cells, read-out: TD50
In short: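 THP-1 cells in complete RPMI, made macrophage-like with 80 nM PMA overnight at 37°C, 5% CO2, then seeded and cultured 24 h. Cells got 10-point DMSO serial dilutions (top 50 µM, final DMSO 0.5%) for 3 days, with staurosporine as control. Viability read by CellTiter-Glo luminescence. IC50 (50% viability) came from a Levenberg–Marquardt curve fit.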

Compound | CC50 at 72 h
Cc1cc(C)c2cc(C(=O)NC3CCCCCCC3)[nH]c2c1 | > 14.9 µg/mL
O=C(NC12CC3CC(CC(C3)C1)C2)c1cc2ccccc2[nH]1 | > 14.7 µg/mL

Test system: not listed separately
Test: Selectivity index, ratio of TD50 for human THP1 cells to MIC for Mycobacterium abscessus isolate DCI 21
Format: toxicity
Conditions: THP-1 cells, read-out: Selectivity Index
In short: as §3

Compound | selectivity ratio
Cc1cc(C)c2cc(C(=O)NC3CCCCCCC3)[nH]c2c1 | > 1910
O=C(NC12CC3CC(CC(C3)C1)C2)c1cc2ccccc2[nH]1 | > 58

Test system: Staphylococcus aureus
Test: Antibacterial activity against Staphylococcus aureus ATCC 25923 after 8 days by resazurin microtiter based colorimetric assay
Format: functional
Conditions: ATCC 25923, 192 h
In short: as §1

Compound | MIC
Cc1cc(C)c2cc(C(=O)NC3CCCCCCC3)[nH]c2c1 | > 160 µg/mL
Cc1cc(C)c2cc(C(=O)NC3CCCCCC3)[nH]c2c1 | > 160 µg/mL
O=C(NC12CC3CC(CC(C3)C1)C2)c1cc2ccccc2[nH]1 | > 160 µg/mL

Test system: not listed separately
Test: Selectivity index, ratio of TD50 for human THP1 cells to MIC for Mycobacterium chelonae ATCC 35752
Format: toxicity
Conditions: THP-1 cells, read-out: Selectivity Index
In short: as §3

Compound | selectivity ratio
Cc1cc(C)c2cc(C(=O)NC3CCCCCCC3)[nH]c2c1 | > 236
O=C(NC12CC3CC(CC(C3)C1)C2)c1cc2ccccc2[nH]1 | > 58

Test system: not listed separately
Test: Selectivity index, ratio of TD50 for human THP1 cells to MIC for Mycobacterium bolletii ATCC 14472
Format: toxicity
Conditions: THP-1 cells, read-out: Selectivity Index
In short: as §3

Compound | selectivity ratio
Cc1cc(C)c2cc(C(=O)NC3CCCCCCC3)[nH]c2c1 | > 3820
O=C(NC12CC3CC(CC(C3)C1)C2)c1cc2ccccc2[nH]1 | > 58

Test system: Mycobacterium abscessus subsp. massiliense
Test: Inhibition of MmpL3 in Mycobacterium massiliense isolate 1513 assessed as reduction in trehalose dimycolate after 16 hrs using [1,2-14C]acetate labeled compounds by TLC analysis
Conditions: not given
In short: as §2

Compound | inhibition
Cc1cc(C)c2cc(C(=O)NC3CCCCCCC3)[nH]c2c1 | Dose-dependent effect
O=C(NC12CC3CC(CC(C3)C1)C2)c1cc2ccccc2[nH]1 | Dose-dependent effect
